Results from ChEMBL document CHEMBL1124598, “Benzofuro[2,3-c]pyridin-6-ols: synthesis, affinity for opioid-receptor subtypes, and antinociceptive activity” (J Med Chem, 1989).

Each molecule was assayed on Mus musculus (assay: Analgesic activity 30 min after subcutaneous administration in mouse by using PQW test). Settings: sc, 0.5 h.
Format: functional
Outline: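 Male CF-1 mice (18-23 g), ten per dose; compound given sc, then 30 min later phenylquinone 3.75 mg/kg in 5% aqueous ethanol ip. Mice observed 10 min in free-moving cages for abdominal stretching. ED50 determined with 95% confidence limits.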
CC[C@@]12CCN(CC3CCCC3)C[C@@H]1Oc1ccc(O)cc12 gave an ED50 of 0.0521 µmol/kg.
Molecule CCCN1CC[C@@]2(CC)c3cc(O)ccc3O[C@H]2C1 has an ED50 of 0.0051 µmol/kg.
CC[C@@]12CCN(C)C[C@@H]1Oc1ccc(O)cc12 gave an ED50 of 0.005 µmol/kg.
With CC[C@@]12CCN(CC3CCC3)C[C@@H]1Oc1ccc(O)cc12 the ED50 was 0.00145 µmol/kg.
With CC[C@@]12CCN(Cc3ccoc3)C[C@@H]1Oc1ccc(O)cc12 the ED50 was 0.0512 µmol/kg.
Molecule CC[C@@]12CCN(CC3CCCO3)C[C@@H]1Oc1ccc(O)cc12 (some centres undefined) has an ED50 of 0.005 µmol/kg.
CC[C@@]12CCN(Cc3ccco3)C[C@@H]1Oc1ccc(O)cc12 was tested, and the ED50 was 0.0908 µmol/kg.
With CC[C@@]12CCN(CC3CC3)C[C@@H]1Oc1ccc(O)cc12 the ED50 was 0.00119 µmol/kg.
In the case of CC[C@@]12CCN(CCc3ccccc3)C[C@@H]1Oc1ccc(O)cc12, the ED50 is reported as 0.00037 µmol/kg.
